This is a sample that favours compounds with a hit; in the whole collection about 3.5% have one here.
MrgX1 agonist = human MrgX1 receptor agonism, primary screen; MrgX1-HEK293 cells, Fluo-4 calcium fluorescence, agonist mode; hits give high values; B-score at 10 µM; Q96LB2; hit rate 0.44% among 310,000;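 active = calcium response B-score plate-corrected fluorescence ratio at least 3 library SD, with starting fluorescence B-score inside 5 SD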
Target sequence (Q96LB2 whole entry, looked up): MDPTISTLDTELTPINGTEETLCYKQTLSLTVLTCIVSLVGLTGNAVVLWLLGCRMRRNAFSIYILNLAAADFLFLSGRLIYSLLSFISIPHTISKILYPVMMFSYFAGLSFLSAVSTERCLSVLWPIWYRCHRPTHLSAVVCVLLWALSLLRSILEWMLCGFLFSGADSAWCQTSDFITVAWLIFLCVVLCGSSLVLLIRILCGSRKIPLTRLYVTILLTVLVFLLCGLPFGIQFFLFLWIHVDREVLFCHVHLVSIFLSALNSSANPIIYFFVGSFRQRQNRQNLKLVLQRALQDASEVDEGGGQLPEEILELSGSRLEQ
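Assay system: stable human MrgX1 HEK293 cell line. Quantity: 15,000 cells per well. Schedule: cells plated overnight, dye loaded 0.5 h 37 °C, 0.5 h room temperature. Detection: Fluo-4 NW calcium-flux fluorescence, kinetic read. Read-out basis: peak-minus-minimum fluorescence over baseline, converted to B scores. Control set: positive and negative control wells on each plate.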
MrgX1 antag = antagonists of human MrgX1 receptor; Q96LB2; MRGX1-HEK293 calcium flux, Fluo-4, BAM8-22 antagonism; hits give low values; B-score at 10 µM; hit rate 1.3% among 310,000;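 active = calcium-response B-score plate-corrected more than 3 library SD below zero, starting fluorescence within 5 deviations, no agonist response on first addition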;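 note: peak minus trough fluorescence over baseline after final BAM8-22 challenge near maximal dose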
RGS4 pot = RGS4 potentiation or activation; HEK293 M3R/inducible RGS4, carbachol calcium flux Fluo4; hits give low values; B-score at 10 µM; hit rate 0.92% among 310,000; AID 463111;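 active = B-score of the integrated calcium signal more than 4 SD below the library mean, with starting fluorescence not abnormally high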;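 note: negative B-score means reduced calcium response which marks RGS4 activation or potentiation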
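Test system: HEK293 cells with stable M3R and inducible RGS4; also added: carbachol at ECmax as muscarinic agonist stimulus; schedule: dye loading 30 min 37 °C, buffer rest 30 min RT; technique: kinetic calcium fluorescence imaging with Fluo4-AM dye, 2 µM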
MrgX1 allo act = allosterically activates human MrgX1 receptor signaling. Q96LB2. MrgX1-HEK293, Fluo-4 calcium flux, FDSS; hits give high values. B-score at 10 µM. hit rate 0.63% among 310,000. AID 588675;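 active = plate-corrected calcium response at least 3 library SD above typical, normal starting fluorescence, not activating the receptor alone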;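 note: compound read alongside a low EC10 to EC30 dose of BAM8-22 agonist; peak minus trough fluorescence over baseline measured at the second addition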
RGS4 inh = inhibitors of human RGS4; HEK293 M3R/RGS4 inducible, Fluo-4 calcium flux; hits give high values; triggered by carbachol at its EC20; B-score at 10 µM; hit rate 0.45% among 310,000;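 active = B-score, a plate-corrected calcium signal, over three deviations above library mean, with baseline fluorescence within five deviations of library mean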;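 note: RGS4 expression induced by doxycycline in cells with stable M3 receptor; B-score is computed from the integrated fluorescence ratio over baseline after carbachol; higher B-score means a larger calcium signal and so more RGS4 inhibition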
Target sequence (P49798 whole entry, looked up): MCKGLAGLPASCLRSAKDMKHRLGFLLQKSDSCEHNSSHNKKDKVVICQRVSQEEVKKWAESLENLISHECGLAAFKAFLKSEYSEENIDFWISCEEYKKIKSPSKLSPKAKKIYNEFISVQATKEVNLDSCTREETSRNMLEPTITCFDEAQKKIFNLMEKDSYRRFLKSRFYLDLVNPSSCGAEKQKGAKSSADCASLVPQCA
RGS4 block valid = RGS4 inhibitor validation. shares compounds with RGS4 inh. calcium response, % at 10 µM. HEK293 M3R/RGS4, carbachol calcium Fluo-4 fluorescence; carbachol added at its EC20; 0 = buffer wells, 100 = carbachol control. hit rate 65% among 1,700. AID 492999;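 active = duplicate-averaged calcium response above the buffer-only control mean plus 5 SD of those controls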;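 note: integrated fluorescence ratio F max minus min over baseline F0; higher response in RGS4-induced cells means RGS4 inhibition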
M3R Ca ctr = non-induced cell nonspecific activity of RGS4 inhibitors | hit rate 20% among 1,900 | activity (percent), % at 10 µM | HEK293 M3R non-induced, carbachol calcium Fluo-4; submaximal (EC20) carbachol stimulus; buffer wells 0%, carbachol control wells 100% | shares compounds with RGS4 inh | AID 493000; call rule not given here;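 note: RGS4 induction absent so cells express M3R without RGS4; higher means more calcium signal and flags a non-specific hit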
RGS4 inh ctr2 = second counter-screen for RGS4 inhibitors: non-induced cells without carbachol | hit rate 22% among 1,900 | HEK293 M3R/RGS4 non-induced, Fluo-4 calcium, no carbachol; normalised: buffer wells 0%, carbachol wells 100% | shares compounds with RGS4 inh | calcium response (agonist-mode artifact), % at 10 µM;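 active = duplicate-averaged calcium rise in uninduced cells above buffer wells' mean plus 5 SD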
Large screens that a line does not name were inactive (follow-up assays come after a bar, where shown).

O=C1NC(c2ccc(-c3ccccc3[N+](=O)[O-])o2)C(C(=O)c2ccc(F)cc2)C(O)(C(F)(F)F)N1 (stereo unspecified)	none | M3R Ca ctr 31.5% | RGS4 inh ctr2 7.5%
CC1=NOC(=O)/C1=C/c1ccc(O)cc1	RGS4 inh 5.85 | RGS4 block valid 12.0% | M3R Ca ctr inactive | RGS4 inh ctr2 inactive
Cc1ccccc1/C=C/C(=O)c1ccc([N+](=O)[O-])o1	RGS4 inh 6.7 | RGS4 block valid 24% | M3R Ca ctr inactive | RGS4 inh ctr2 inactive
Cn1c2ccc(F)cc2c2nnc(SCCN3CCCCC3)nc21	none (no result: MrgX1 agonist, MrgX1 antag, MrgX1 allo act)
CCCCCCCCNC(=S)NCCN1CCCCC1	none (no result: MrgX1 agonist, MrgX1 antag, MrgX1 allo act)
CCOc1ccc(-c2csc(NC(=O)CSC3=NC(=O)CN3C(C)=O)n2)c2ccccc12	none
Cc1ccccc1CN(C)CC(=O)Nc1c(C)cccc1C(C)C	none
O=C(NNC(=O)C1CC(=O)N(Cc2ccccc2)C1)c1ccc(Br)cc1 (stereo unspecified)	none
Cc1nn2c(-c3ccncc3)ccnc2c1Br	none | RGS4 block valid inactive | M3R Ca ctr inactive | RGS4 inh ctr2 inactive
COc1ccc2c(c1)-c1nc(NC(=O)c3ccco3)sc1CC2	RGS4 inh 17 | RGS4 block valid 48% | M3R Ca ctr 59% | RGS4 inh ctr2 inactive
O=C(N/N=C/c1ccncc1)c1ccc(COc2cccc3cccnc23)cc1	none
CCOC(=O)CN1N=C(c2ccc(Cl)s2)CSC1=O	none
Cc1sc2nc3ccc(NCc4ccco4)nn3c(=O)c2c1C	RGS4 inh 8.31 | RGS4 block valid inactive | M3R Ca ctr inactive | RGS4 inh ctr2 16.5%
Cc1nonc1CN(C)C(=O)c1ccc(OC2CCN(C(=O)c3cccnc3)CC2)cc1	none
CC1CCCCN1CC(=O)Nc1ccc2c(c1)OC(F)(F)O2 (stereo unspecified)	none
Fc1ccccc1N1CCN(c2cnc3ccccc3n2)CC1	none
Cc1cc(N2CCN(C)CC2)nc2ccc(NC(=O)c3ccc(Br)o3)cc12	none
c1ccc(-c2nc(NCc3cccnc3)c3ccccc3n2)cc1	none | RGS4 block valid inactive | M3R Ca ctr inactive | RGS4 inh ctr2 inactive
Cc1ccc(/C=c2/sc3n(c2=O)CCCN=3)o1	RGS4 inh 5.31 | RGS4 block valid inactive | M3R Ca ctr inactive | RGS4 inh ctr2 11.5%
O=C(N/N=C/c1cc([N+](=O)[O-])ccc1O)NC12CC3CC(CC(C3)C1)C2	RGS4 inh 7.9 | RGS4 block valid 12% | M3R Ca ctr inactive | RGS4 inh ctr2 inactive
CCOc1ccc2[nH]c(SCC(=O)OC)c([N+](=O)[O-])c2c1	MrgX1 antag -4.8, RGS4 inh 7.6 | RGS4 block valid 18% | M3R Ca ctr inactive | RGS4 inh ctr2 49%
Nc1ccc(CCNc2ncnc3c2ncn3[C@@H]2O[C@H](CO)[C@@H](O)[C@H]2O)cc1	none | M3R Ca ctr inactive | RGS4 inh ctr2 inactive
CNC(=S)N1CCN(C(=O)C2CCCO2)CC1 (stereo unspecified)	RGS4 inh 4.7 | RGS4 block valid inactive | M3R Ca ctr inactive | RGS4 inh ctr2 inactive
NC(=O)CC(NC(=O)Cc1ccc(Br)cc1)c1ccc(NC2CCCC2)c([N+](=O)[O-])c1 (stereo unspecified)	none | RGS4 block valid inactive | M3R Ca ctr inactive | RGS4 inh ctr2 inactive
O=C(N/N=C\c1c(O)ccc2ccccc12)c1ccc(O)cc1	none
Cc1cc(C)c2nc(NNC(=O)c3ccc(S(=O)(=O)N4CCc5ccccc5C4)cc3)sc2c1	RGS4 inh 6.49 | RGS4 block valid 11.0% | M3R Ca ctr inactive | RGS4 inh ctr2 inactive
COc1ccccc1-c1coc2cc(OC(=O)N3CCOCC3)ccc2c1=O	none
CC(=O)N1CCCN(Cc2cn(-c3ccc(C)cc3)nc2-c2ccc(F)cc2)CC1	none
CC(C)(C)NC(=O)CN(C(=O)CN1C(=O)C(=O)c2ccccc21)C(C)(C)C	none
O=Nc1ccc(NOC(=O)c2ccccc2)cc1	none
COC(=O)C(C)Sc1nc2c(c(=O)[nH]c(=O)n2C)n1CCC(C)C (stereo unspecified)	RGS4 inh 5.69 | RGS4 block valid 26.5% | M3R Ca ctr 56.0% | RGS4 inh ctr2 inactive
COc1cccc(/C=N/Nc2ncnc(Cl)c2N)c1O	none
Cc1ccc2c(c1)c1c(n2CC(O)Cn2c(C)nc3ccccc32)/C(=N\O)CCC1 (stereo unspecified)	RGS4 inh 15 | RGS4 block valid 42% | M3R Ca ctr inactive | RGS4 inh ctr2 inactive
CCOc1ccc(-n2ccc(=O)c(C(=O)O)n2)cc1	none
COC(=O)CSc1[nH]c2cc(C)ccc2c1[N+](=O)[O-]	RGS4 inh 16 | RGS4 block valid 44% | M3R Ca ctr inactive | RGS4 inh ctr2 inactive
COc1ccc(S(=O)(=O)NCCN2CCNC2=O)cc1OC	none
CCCCNC(=O)N1CCCN(c2ccc(C#N)cn2)CC1	none
COc1cc(C(C(=O)NC2CCCCC2)N(C(=O)Cc2c[nH]c3ccccc23)c2ccc(C)cc2)cc(OC)c1OC (stereo unspecified)	none | RGS4 block valid inactive | M3R Ca ctr inactive | RGS4 inh ctr2 inactive
COc1cccc(Sc2cc(N3CCOCC3)nc(-c3ccccc3)n2)c1	RGS4 inh 8.8 | RGS4 block valid 34% | M3R Ca ctr inactive | RGS4 inh ctr2 inactive
COc1cc(C(=S)N2CCN(C(c3ccccc3)c3ccccc3)CC2)cc(OC)c1O	none
O=C1Cc2ccccc2C(=O)N1c1ccccc1	RGS4 inh 5.6 | RGS4 block valid 5.0% | M3R Ca ctr inactive | RGS4 inh ctr2 inactive
Cc1ccc(C(=O)N2CCN(S(=O)(=O)c3ccccc3)CC2)s1	none
Nc1cc(=O)[nH]c(SCc2cccc3ccccc23)n1	none
Cc1ccccc1OCCNc1cc(N2CCCCC2)ccc1[N+](=O)[O-]	none | RGS4 block valid inactive | M3R Ca ctr inactive | RGS4 inh ctr2 inactive
CCOP(=O)(OCC)c1nc(-c2ccc(Br)cc2)oc1N1CCCCC1	none
CCCOc1ccc(C(=O)CCN2CCCCC2)cc1	none | RGS4 block valid inactive | M3R Ca ctr inactive | RGS4 inh ctr2 12%
CCn1c2ccccc2c2cc(NC(=O)CSc3nnc(-c4ccc(OC)cc4)n3N)ccc21	RGS4 inh 5.3 | RGS4 block valid 10% | M3R Ca ctr inactive | RGS4 inh ctr2 inactive

Compound activity as filed in PubChem.
